{
  "source": "the RNAGym collection of RNA variant scans (doi:10.1002/anie.201605470)",
  "parents": {"B1": {"name": "Osa-1-4 twister ribozyme (parent)", "chain": "CCGCCUAACACUGCCAAUGCCGGUCCCAAGCCCGGAUAAAAGUGGAGGGGGCGG"}},
  "data": [
    {"variants_of": "B1", "experiment": "self-cleavage, relative activity (ratio to wild type); higher = more cleavage; co-transcriptional", "method_in_brief": "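Relative activity is the fraction cleaved divided by that of the wild-type ribozyme. The library came from a DNA template for a 54-nucleotide Oryza sativa twister ribozyme, doped at the 48 positions downstream of the cleavage site with 97 % wild-type base and 1 % of each other base. After 2 h of in vitro transcription at 37 °C with co-transcriptional self-cleavage, the RNA was reverse-transcribed with a template-switching oligonucleotide, amplified by PCR and deep-sequenced, and reads with or without upstream sequence gave the cleavage status.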", "values": [
      {"variant": "CCGCCUAACACUGCCAAUGCCGGUCCCAAGCCCGGAUGAAAGUGGAGGGUGCGG", "note": "[A38G G50U]", "self-cleavage": 1},
      {"variant": "CCGCCUAACACUGCCAAUGCCGGUCCCAAGCCCGGAUGAAAGUGGAGGGGACGG", "note": "[A38G G51A]", "self-cleavage": 0.72},
      {"variant": "CCGCCUAACACUGCCAAUGCCGGUCCCAAGCCCGGAUGAAAGUGGAGGGGCCGG", "note": "[A38G G51C]", "self-cleavage": 0.11},
      {"variant": "CCGCCUAACACUGCCAAUGCCGGUCCCAAGCCCGGAUGAAAGUGGAGGGGUCGG", "note": "[A38G G51U]", "self-cleavage": 0.36},
      {"variant": "CCGCCUAACACUGCCAAUGCCGGUCCCAAGCCCGGAUGAAAGUGGAGGGGGCAG", "note": "[A38G G53A]", "self-cleavage": 0.8},
      {"variant": "CCGCCUAACACUGCCAAUGCCGGUCCCAAGCCCGGAUGAAAGUGGAGGGGGCCG", "note": "[A38G G53C]", "self-cleavage": 0.09},
      {"variant": "CCGCCUAACACUGCCAAUGCCGGUCCCAAGCCCGGAUGAAAGUGGAGGGGGCUG", "note": "[A38G G53U]", "self-cleavage": 0.31},
      {"variant": "CCGCCUAACACUGCCAAUGCCGGUCCCAAGCCCGGAUGAAAGUGGAGGGGGCGA", "note": "[A38G G54A]", "self-cleavage": 0.92},
      {"variant": "CCGCCUAACACUGCCAAUGCCGGUCCCAAGCCCGGAUGAAAGUGGAGGGGGCGC", "note": "[A38G G54C]", "self-cleavage": 0.94},
      {"variant": "CCGCCUAACACUGCCAAUGCCGGUCCCAAGCCCGGAUGAAAGUGGAGGGGGCGU", "note": "[A38G G54U]", "self-cleavage": 0.94},
      {"variant": "CCGCCUAACACAGCCAAUGCCGGUCCCAAGCCCGGAUGAAAGUGGAGGGGGCGG", "note": "[A38G U12A]", "self-cleavage": 0.88},
      {"variant": "CCGCCUAACACCGCCAAUGCCGGUCCCAAGCCCGGAUGAAAGUGGAGGGGGCGG", "note": "[A38G U12C]", "self-cleavage": 0.42},
      {"variant": "CCGCCUAACACGGCCAAUGCCGGUCCCAAGCCCGGAUGAAAGUGGAGGGGGCGG", "note": "[A38G U12G]", "self-cleavage": 0.41},
      {"variant": "CCGCCUAACACUGCCAAAGCCGGUCCCAAGCCCGGAUGAAAGUGGAGGGGGCGG", "note": "[A38G U18A]", "self-cleavage": 0.92},
      {"variant": "CCGCCUAACACUGCCAACGCCGGUCCCAAGCCCGGAUGAAAGUGGAGGGGGCGG", "note": "[A38G U18C]", "self-cleavage": 0.97},
      {"variant": "CCGCCUAACACUGCCAAGGCCGGUCCCAAGCCCGGAUGAAAGUGGAGGGGGCGG", "note": "[A38G U18G]", "self-cleavage": 0.84},
      {"variant": "CCGCCUAACACUGCCAAUGCCGGACCCAAGCCCGGAUGAAAGUGGAGGGGGCGG", "note": "[A38G U24A]", "self-cleavage": 0.16},
      {"variant": "CCGCCUAACACUGCCAAUGCCGGCCCCAAGCCCGGAUGAAAGUGGAGGGGGCGG", "note": "[A38G U24C]", "self-cleavage": 0.32},
      {"variant": "CCGCCUAACACUGCCAAUGCCGGGCCCAAGCCCGGAUGAAAGUGGAGGGGGCGG", "note": "[A38G U24G]", "self-cleavage": 0.03},
      {"variant": "CCGCCUAACACUGCCAAUGCCGGUCCCAAGCCCGGAAGAAAGUGGAGGGGGCGG", "note": "[A38G U37A]", "self-cleavage": 1},
      {"variant": "CCGCCUAACACUGCCAAUGCCGGUCCCAAGCCCGGACGAAAGUGGAGGGGGCGG", "note": "[A38G U37C]", "self-cleavage": 1.05},
      {"variant": "CCGCCUAACACUGCCAAUGCCGGUCCCAAGCCCGGAGGAAAGUGGAGGGGGCGG", "note": "[A38G U37G]", "self-cleavage": 1},
      {"variant": "CCGCCUAACACUGCCAAUGCCGGUCCCAAGCCCGGAUGAAAGAGGAGGGGGCGG", "note": "[A38G U43A]", "self-cleavage": 0.89},
      {"variant": "CCGCCUAACACUGCCAAUGCCGGUCCCAAGCCCGGAUGAAAGCGGAGGGGGCGG", "note": "[A38G U43C]", "self-cleavage": 0.35},
      {"variant": "CCGCCUAACACUGCCAAUGCCGGUCCCAAGCCCGGAUGAAAGGGGAGGGGGCGG", "note": "[A38G U43G]", "self-cleavage": 0.62},
      {"variant": "CCGCCUAACACUGCCAAUGCCGGUCCCAAGCCCGGAUUAAAGUGGAGGGGGCGG", "note": "[A38U]", "self-cleavage": 1.01},
      {"variant": "CCGCCUCACACUGCCAAUGCCGGUCCCAAGCCCGGAUUAAAGUGGAGGGGGCGG", "note": "[A38U A7C]", "self-cleavage": 0.05},
      {"variant": "CCGCCUGACACUGCCAAUGCCGGUCCCAAGCCCGGAUUAAAGUGGAGGGGGCGG", "note": "[A38U A7G]", "self-cleavage": 0.24},
      {"variant": "CCGCCUUACACUGCCAAUGCCGGUCCCAAGCCCGGAUUAAAGUGGAGGGGGCGG", "note": "[A38U A7U]", "self-cleavage": 0.12},
      {"variant": "CCGCCUACCACUGCCAAUGCCGGUCCCAAGCCCGGAUUAAAGUGGAGGGGGCGG", "note": "[A38U A8C]", "self-cleavage": 0.09},
      {"variant": "CCGCCUAGCACUGCCAAUGCCGGUCCCAAGCCCGGAUUAAAGUGGAGGGGGCGG", "note": "[A38U A8G]", "self-cleavage": 0.52},
      {"variant": "CCGCCUAUCACUGCCAAUGCCGGUCCCAAGCCCGGAUUAAAGUGGAGGGGGCGG", "note": "[A38U A8U]", "self-cleavage": 0.25},
      {"variant": "CCGCCUAACACUGCCAAUGCCGGUCCCAAGCCCGGAUUCAAGUGGAGGGGGCGG", "note": "[A38U A39C]", "self-cleavage": 0.96},
      {"variant": "CCGCCUAACACUGCCAAUGCCGGUCCCAAGCCCGGAUUGAAGUGGAGGGGGCGG", "note": "[A38U A39G]", "self-cleavage": 0.64},
      {"variant": "CCGCCUAACACUGCCAAUGCCGGUCCCAAGCCCGGAUUUAAGUGGAGGGGGCGG", "note": "[A38U A39U]", "self-cleavage": 0.97},
      {"variant": "CCGCCUAACACUGCCAAUGCCGGUCCCAAGCCCGGAUUACAGUGGAGGGGGCGG", "note": "[A38U A40C]", "self-cleavage": 0.06},
      {"variant": "CCGCCUAACACUGCCAAUGCCGGUCCCAAGCCCGGAUUAGAGUGGAGGGGGCGG", "note": "[A38U A40G]", "self-cleavage": 0.64},
      {"variant": "CCGCCUAACACUGCCAAUGCCGGUCCCAAGCCCGGAUUAUAGUGGAGGGGGCGG", "note": "[A38U A40U]", "self-cleavage": 0.55},
      {"variant": "CCGCCUAACACUGCCAAUGCCGGUCCCAAGCCCGGAUUAACGUGGAGGGGGCGG", "note": "[A38U A41C]", "self-cleavage": 0.89},
      {"variant": "CCGCCUAACACUGCCAAUGCCGGUCCCAAGCCCGGAUUAAGGUGGAGGGGGCGG", "note": "[A38U A41G]", "self-cleavage": 0.64},
      {"variant": "CCGCCUAACACUGCCAAUGCCGGUCCCAAGCCCGGAUUAAUGUGGAGGGGGCGG", "note": "[A38U A41U]", "self-cleavage": 0.98},
      {"variant": "CCGCCUAACACUGCCAAUGCCGGUCCCAAGCCCGGAUUAAAGUGGCGGGGGCGG", "note": "[A38U A46C]", "self-cleavage": 0.06},
      {"variant": "CCGCCUAACACUGCCAAUGCCGGUCCCAAGCCCGGAUUAAAGUGGGGGGGGCGG", "note": "[A38U A46G]", "self-cleavage": 0.05},
      {"variant": "CCGCCUAACACUGCCAAUGCCGGUCCCAAGCCCGGAUUAAAGUGGUGGGGGCGG", "note": "[A38U A46U]", "self-cleavage": 0.07},
      {"variant": "CCGCCUAAAACUGCCAAUGCCGGUCCCAAGCCCGGAUUAAAGUGGAGGGGGCGG", "note": "[A38U C9A]", "self-cleavage": 0.42},
      {"variant": "CCGCCUAAGACUGCCAAUGCCGGUCCCAAGCCCGGAUUAAAGUGGAGGGGGCGG", "note": "[A38U C9G]", "self-cleavage": 0.84},
      {"variant": "CCGCCUAAUACUGCCAAUGCCGGUCCCAAGCCCGGAUUAAAGUGGAGGGGGCGG", "note": "[A38U C9U]", "self-cleavage": 0.74},
      {"variant": "CCGCCUAACAAUGCCAAUGCCGGUCCCAAGCCCGGAUUAAAGUGGAGGGGGCGG", "note": "[A38U C11A]", "self-cleavage": 0.78},
      {"variant": "CCGCCUAACAGUGCCAAUGCCGGUCCCAAGCCCGGAUUAAAGUGGAGGGGGCGG", "note": "[A38U C11G]", "self-cleavage": 0.59}
    ]}
  ]
}
